Each structure is given as a SMILES string. The source made the active and inactive calls. No cut-off for these calls is given here.

What all share (type): cell-based
For assay [1], the target named is T1, 11-beta-hydroxysteroid dehydrogenase 1 (Homo sapiens, UniProt P28845). Nature of the assay: Inhibition of human 11beta-HSD1 expressed in HEK293 cells assessed as [1,2-3H]-cortisone reduction […] measured as residual activity after 10 mins relative to control in presence of NADPH. In short, it runs like this: (§1)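 Cell-free 11β-HSD1 activity assay. Compounds were first screened at a single 20 µM concentration, and IC50 values were then determined for selected compounds. Values are mean ± SD from at least three independent experiments.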
Target sequence in this assay (P28845 whole entry, looked up): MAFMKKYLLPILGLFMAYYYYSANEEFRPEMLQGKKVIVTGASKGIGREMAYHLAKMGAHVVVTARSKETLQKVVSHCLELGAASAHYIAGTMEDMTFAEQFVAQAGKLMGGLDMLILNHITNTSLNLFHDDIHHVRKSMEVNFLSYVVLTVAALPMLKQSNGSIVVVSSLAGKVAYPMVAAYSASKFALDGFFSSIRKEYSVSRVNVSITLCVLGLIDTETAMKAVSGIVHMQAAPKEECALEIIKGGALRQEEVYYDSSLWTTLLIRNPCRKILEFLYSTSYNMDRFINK

Assay [2] deals with T1, 11-beta-hydroxysteroid dehydrogenase 1. In words: Inhibition of human 11beta-HSD1 expressed in HEK293 cells assessed as [1,2-3H]-cortisone reduction […] after 10 mins in presence of NADPH. An outline of the steps:
as §1
Target sequence in this assay (P28845 whole entry): as the sequence (P28845 whole entry, looked up) above

For assay [3], the target named is T2, 11-beta-hydroxysteroid dehydrogenase type 2 (Homo sapiens) (UniProt P80365).
T2 sequence (whole entry): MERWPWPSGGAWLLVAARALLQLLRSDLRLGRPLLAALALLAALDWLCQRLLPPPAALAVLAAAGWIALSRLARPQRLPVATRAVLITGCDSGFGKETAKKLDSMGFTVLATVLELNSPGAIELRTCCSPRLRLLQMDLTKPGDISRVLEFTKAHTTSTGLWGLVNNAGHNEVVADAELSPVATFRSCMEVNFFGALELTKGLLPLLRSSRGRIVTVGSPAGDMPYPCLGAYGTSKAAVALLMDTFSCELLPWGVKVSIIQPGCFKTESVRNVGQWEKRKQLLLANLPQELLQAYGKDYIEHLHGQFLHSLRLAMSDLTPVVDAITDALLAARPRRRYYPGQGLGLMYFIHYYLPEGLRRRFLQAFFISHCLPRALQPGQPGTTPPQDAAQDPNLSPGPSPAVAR
Nature of the assay: Inhibition of human 11beta-HSD2 expressed in HEK293 cells assessed as [1,2,6,7-3H]-cortisol oxidation to [1,2-3H]-cortisone at 20 uM after 10 mins in presence of NAD+.

The target of assay [4] is T1, 11-beta-hydroxysteroid dehydrogenase 1. Nature of the assay: Inhibition of human 11beta-HSD1 expressed in HEK293 cells assessed as [1,2-3H]-cortisone reduction […] measured as residual activity at 20 uM after 10 mins relative to control in presence of NADPH. An outline of the steps: as §1
Target sequence in this assay (P28845 whole entry, looked up): as the sequence (P28845 whole entry, looked up) above

The term IC50 denotes the concentration at which inhibition is half-maximal. Consider `CC(C)(C)c1ccc(S(=O)(=O)N2CCN(c3nc4ccccc4o3)CC2)cc1`, for which the Activity in assay [1] came out at 18%. Besides, in assay [2] (hek293), the IC50 result is listed as “ND(Insoluble)”. In assay [3], the inhibition result was “inactive”.
In the case of `Cc1ccc(S(=O)(=O)N2CCN(c3nc4ccccc4[nH]3)CC2)cc1`, the inhibition result in assay [3] is “inactive”. The Activity in assay [4] is 50%.
On the same counts, the results for `Cc1ccc(C(=O)N2CCN(c3nc4ccccc4[nH]3)CC2)cc1` are “inactive” and 65%.
Consider `COc1ccc(S(=O)(=O)N2CCN(c3nc4ccccc4n3C)CC2)cc1`, for which, in assay [2] (read-out: IC50), the IC50 was 4.2 µM. Further, the inhibition entry in assay [3] is “inactive”.
Regarding `Cn1c(N2CCN(S(=O)(=O)c3cccc(C(=O)NO)c3)CC2)nc2ccccc21`, the inhibition result in assay [3] is “inactive”. The Activity in assay [4] stood at 60%.
In the case of `COc1ccc(S(=O)(=O)N2CCN(c3nc4ccccc4n3C)CC2)cc1OC`, the half-maximal inhibitory concentration (IC50) in assay [2] (read-out: IC50) was 18.5 µM. In addition, the inhibition result in assay [3] was “inactive”.
Taken in the same sequence, the figures for `Cn1c(N2CCN(S(=O)(=O)c3ccc(C(C)(C)C)cc3)CC2)nc2ccccc21` were 4.8 µM and “inactive”.
Consider `Cc1ccc(S(=O)(=O)N2CCN(c3nc4ccccc4s3)CC2)cc1`, for which the inhibition entry in assay [3] is “inactive”. In addition, the Activity in assay [4] came to 89%.
Regarding `Cn1c(N2CCN(S(=O)(=O)c3ccc(C(=O)O)cc3)CC2)nc2ccccc21`, in assay [3], the inhibition entry was “inactive”. For the same compound, the Activity in assay [4] was 90%.
Take `Cn1c(N2CCN(S(=O)(=O)c3ccccc3)CC2)nc2ccccc21`: in assay [2] (read-out: IC50), the half-maximal inhibitory concentration (IC50) came to 6.4 µM. Also, the inhibition result in assay [3] was “inactive”.
Turning to `Cn1c(N2CCN(S(=O)(=O)c3ccc(C(=O)NO)cc3)CC2)nc2ccccc21`, the inhibition entry in assay [3] was “inactive”. Also, in assay [4], the Activity came to 90%.
`COc1ccc(S(=O)(=O)N2CCN(c3nc4ccccc4n3C)CC2)cc1[N+](=O)[O-]`: in assay [2] (read-out: IC50), the concentration for half-maximal inhibition (IC50) was 27.2 µM. The inhibition entry in assay [3] was “inactive”.
On the same counts, the results for `Cc1ccc(S(=O)(=O)N2CCN(c3nc4ccccc4n3C)CC2)cc1` are 0.7 µM and “inactive”.
For the compound `Cn1c(N2CCN(S(=O)(=O)c3cccc(C(=O)O)c3)CC2)nc2ccccc21`, in assay [3], the inhibition entry is “inactive”. In addition, in assay [4], the Activity was 75%.

These data come from ChEMBL document CHEMBL2424547, “Synthesis and biological analysis of benzazol-2-yl piperazine sulfonamides as 11β-hydroxysteroid dehydrogenase 1 inhibitors” (Bioorg Med Chem Lett, 2013).
